Test results taken from ChEMBL document CHEMBL4814053, “Inhibitors of heat shock protein 70 (Hsp70) with enhanced metabolic stability reduce tau levels” (Bioorg Med Chem Lett, 2021).
Activity calls are given as the source filed them. The calls are words filed in the database; no cut-off is given here.

Tests used:
[1] = Metabolic stability in mouse liver microsomes assessed as half life; format: ADME, Microsome; details: for half-life: liver microsomes
Procedure, shortened: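 Half-life in mouse liver microsome assays was calculated from the amount of compound remaining over time, with dextromethorphan as positive control.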

[2] = Metabolic stability in mouse liver microsomes assessed as parent compound remaining after 30 mins; format: ADME, Microsome; details: for Stabilty: microsomes, 0.5 h; for remaining at 0.5 h: liver microsomes, read-out: Stabilty
Procedure, shortened: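 Compound incubated with mouse liver microsomes for 30 minutes at 37 °C, with dextromethorphan as positive control. Read-out is the percentage of unmodified compound remaining at 30 min.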

[3] = test system: SH-SY5Y; assay: Inhibition of HSP70 in human SH-SY5Y cells assessed as degradation of tau at 3 to 30 uM incubated for 24 hrs by Western blot analysis relative to control; format: cell-based; details: dose 3-30 µM
Procedure, shortened: (§1)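 Cells treated for 24 h at the indicated concentrations, then lysed; total tau, Hsp72 and Hsp90 levels analyzed by Western blot. HeLaC3 cells over-express 0N4R tau. SH-SY5Y cells express tau at physiological levels.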

[4] = test system: SH-SY5Y; assay: Induction of heat shock response in human SH-SY5Y cells assessed as effect on HSP72 expression at 3 to 30 uM incubated for 24 hrs by Western blot analysis; format: cell-based; details: dose 3-30 µM; procedure, shortened: as §1
[5] = Induction of heat shock response in human HeLa C3 cells assessed as effect on HSP72 expression at 3 to 30 uM incubated for 24 hrs by Western blot analysis; format: cell-based; details: hela c3, 24 h, dose 3-30 µM; procedure, shortened: as §1
[6] = test system: HeLa C3; assay: Inhibition of HSP70 in human HeLa C3 cells assessed as degradation of tau at >10 uM incubated for 24 hrs by Western blot analysis; format: cell-based; details: dose microM >10, time 24.0 hrs; procedure, shortened: as §1
[7] = test system: SH-SY5Y; assay: Induction of heat shock response in human SH-SY5Y cells assessed as effect on HSP90 expression at 3 to 30 uM incubated for 24 hrs by Western blot analysis; format: cell-based; details: dose 3-30 µM; procedure, shortened: as §1
[8] = Induction of heat shock response in human HeLa C3 cells assessed as effect on HSP90 expression at 3 to 30 uM incubated for 24 hrs by Western blot analysis; format: cell-based; details: hela c3, 24 h, dose 3-30 µM; procedure, shortened: as §1

| SMILES | remaining at 0.5 h [2] | further results |
| --- | --- | --- |
| CCn1c(=O)/c(=C2\Sc3ccccc3N2C)s/c1=C\c1ccccn1 | – | half-life [1]: < 3 min; Stabilty ([2]; BLD = below limit of detection): Bld |
| CCn1c(=O)/c(=C2\Sc3ccc(Cl)cc3N2C)s/c1=C\c1ccccn1 | 37% | half-life [1]: 17 min |
| CCn1c(=O)/c(=C2\Sc3cc(F)ccc3N2C)s/c1=C\c1ccccn1 | 5% | – |
| CCn1c(=O)/c(=C2\Sc3cc(Cl)ccc3N2C)s/c1=C\c1ccccn1 | 13% | – |
| CCn1c(=O)/c(=C2\Sc3c(Cl)cccc3N2C)s/c1=C\c1ccccn1 | 17% | – |
| CCn1c(=O)/c(=C2\Sc3cccc(F)c3N2C)s/c1=C\c1ccccn1 | 12% | – |
| CCn1c(=O)/c(=C2\Sc3ccccc3N2C)s/c1=C\c1ccncc1 | 6% | – |
| CCn1c(=O)/c(=C2\Sc3c(Cl)cccc3N2C)s/c1=C\c1ccncc1 | – | Stabilty [2]: Nd(Insoluble) |
| CCn1c(=O)/c(=C2\Sc3cc(F)ccc3N2C)s/c1=C\c1ccncc1 | 13% | – |
| CCn1c(=O)/c(=C2\Sc3c(F)cccc3N2C)s/c1=C\c1ccccn1 | 12% | – |
| CCn1c(=O)/c(=C2\Sc3ccc(F)cc3N2C)s/c1=C\c1ccncc1 | 23% | – |
| CCn1c(=O)/c(=C2\Sc3ccc(F)cc3N2C)s/c1=C\c1ccccn1 | 19% | – |
| COc1ccc2c(c1)[C@]13CCCC[C@@H]1[C@H](C2)N(C)CC3 [DEXTROMETHORPHAN] | – | half-life [1]: 25 min |
| CCn1c(=O)/c(=C2\Sc3cccc(F)c3N2C)s/c1=C\c1ccncc1 | 33% | – |
| CCn1c(=O)/c(=C2\Sc3cccc(Cl)c3N2C)s/c1=C\c1ccccn1 | 38% | half-life [1]: 23 min |
| CCn1c(=O)/c(=C2\Sc3cc(Cl)ccc3N2C)s/c1=C\c1ccncc1 | 39% | half-life [1]: 22 min |
| CCn1c(=O)/c(=C2\Sc3cccc(Cl)c3N2C)s/c1=C\c1ccncc1 | – | Stabilty [2]: Nd(Insoluble) |
| CCn1c(=O)/c(=C2\Sc3ccc(Cl)cc3N2C)s/c1=C\c1ccncc1 | 52% | inhibition [3]: 80%; Activity [4]: Non-Toxic; Activity [5]: Non-Toxic; t1/2 ([1]; microsomes): 36 min; inhibition [6]: Active; Activity [7]: Non-Toxic; Activity [8]: Non-Toxic |
| CCn1c(=O)/c(=C2\Sc3c(F)cccc3N2C)s/c1=C\c1ccncc1 | 30% | – |
